Laboratory results from ChEMBL document CHEMBL3244308, “Potential antitumor agents. 22. Latentiated congeners of the 4'-(9-acridinylamino)methanesulfonanilides” (J Med Chem, 1977).

Columns and labels:
L1210 [1] = assay: Antitumor activity against mouse L1210 cells intraperitoneally xenografted in ip dosed C3H/DBA2 F1 hybrid mouse assessed as increase in host lifespan administered daily for 5 days starting 24 hrs post-tumor implantation; type: functional
Summary of the method: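 10⁵ L1210 cells implanted ip into 18.5-22.5-g C3H/DBA2 F1 mice. Daily ip treatment for 5 days from 24 h after implant, as water-soluble salts (methanesulfonate or hydrochloride) or as homogenized suspensions in aqueous methylcellulose. Groups of six mice. Read-out is increase in life span (T/C% − 100) at the optimum dose (maximal life-span increase, mg/kg/day); 50-day survivors counted.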

[2] = Lipophilic-hydrophilic balance, Rm of the compound by reversed-phase partition chromatography; type: physicochemical
Mus musculus = assay: Toxicity in ip dosed mouse assessed as optimum dose that providing maximum increase in life span administered qd for 1 to 5 days; type: organism-based; details: in vivo
Summary of the method: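 Mice were C3H/DBA2 F1 hybrids weighing 18.5-22.5 g. L1210 cells (10^5) were implanted ip or sc above the right axilla. Daily ip treatment began 24 h later and continued for 5 days (dq 1-5), given in water or as a homogenized suspension in aqueous methylcellulose. The optimum dose (mg/kg/day) is the one giving maximum life-span increase (T/C% - 100). Groups were six mice; 50-day survivors were counted.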

L1210 [3] = assay: Antitumor activity against mouse L1210 cells subcutaneously xenografted in ip dosed C3H/DBA2 F1 hybrid mouse assessed as increase in host lifespan administered daily for 5 days starting 24 hrs post-tumor implantation; type: functional
Summary of the method: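 10⁵ L1210 cells implanted sc above the right axilla into 18.5-22.5-g C3H/DBA2 F1 mice. Daily ip dosing for 5 days from 24 h after implant, as water-soluble salts or as homogenized suspensions in aqueous methylcellulose. Groups of six mice. Increase in life span (T/C% − 100) at the optimum dose (maximal life-span increase, mg/kg/day); 50-day survivors counted.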

SMILES	ILS (L1210 [1])	Rm [2]	Activity (Mus musculus)	ILS (L1210 [3])
CCCC(=O)N(c1ccc(Nc2c3ccccc3nc3c(C)cccc23)c(OC)c1)S(C)(=O)=O	52%	0.53	75 mg/kg	–
CCC(=O)N(c1ccc(Nc2c3ccccc3nc3c(C)cccc23)c(OC)c1)S(C)(=O)=O	31%	0.37	25 mg/kg	–
COc1cc(N(C(C)=O)S(C)(=O)=O)ccc1Nc1c2ccccc2nc2c(C)cccc12	38%	0.24	7.5 mg/kg	–
CCCC(=O)N(c1ccc(Nc2c3ccccc3nc3cc([N+](=O)[O-])ccc23)cc1)S(C)(=O)=O	52%	0.27	50 mg/kg	–
CCN(CC)/N=N/c1ccc2c(Nc3ccc(NS(C)(=O)=O)cc3)c3ccccc3nc2c1	–	0.49	–	–
COc1cc(NS(C)(=O)=O)ccc1Nc1c2ccccc2nc2c(C)cccc12	111%	0.11	6 mg/kg	47%
CCCCC(=O)N(c1ccc(Nc2c3ccccc3nc3c(C)cccc23)c(OC)c1)S(C)(=O)=O	50%	0.66	250 mg/kg	–
CCCCCC(=O)N(c1ccc(Nc2c3ccccc3nc3c(C)cccc23)c(OC)c1)S(C)(=O)=O	39%	0.79	66 mg/kg	–
CC(=O)Nc1ccc2c(Nc3ccc(N(C(C)=O)S(C)(=O)=O)cc3)c3ccccc3nc2c1.Cl	118%	-0.19	28 mg/kg	43%
CCC(=O)N(c1ccc(Nc2c3ccccc3nc3cc(NC(C)=O)ccc23)cc1)S(C)(=O)=O.Cl	135%	0	40 mg/kg	88%
CCC(=O)N(c1ccc(Nc2c3ccccc3nc3ccccc23)cc1)S(C)(=O)=O.Cl	88%	0.07	300 mg/kg	56%
CCCC(=O)N(c1ccc(Nc2c3ccccc3nc3ccccc23)cc1)S(C)(=O)=O.Cl	31%	0.28	400 mg/kg	–
CCCCC(=O)N(c1ccc(Nc2c3ccccc3nc3ccccc23)cc1)S(C)(=O)=O.Cl	68%	0.34	400 mg/kg	28%
CCCCCC(=O)N(c1ccc(Nc2c3ccccc3nc3ccccc23)cc1)S(C)(=O)=O.Cl	41%	0.45	150 mg/kg	–
Br.CCCCCCC(=O)N(c1ccc(Nc2c3ccccc3nc3ccccc23)cc1)S(C)(=O)=O	61%	0.54	150 mg/kg	27%
CCCCCCCC(=O)N(c1ccc(Nc2c3ccccc3nc3ccccc23)cc1)S(C)(=O)=O.Cl	41%	0.68	400 mg/kg	–
CCCCCCCCC(=O)N(c1ccc(Nc2c3ccccc3nc3ccccc23)cc1)S(C)(=O)=O.Cl	31%	0.74	400 mg/kg	–
COc1cc(N(C(C)=O)S(C)(=O)=O)ccc1Nc1c2ccccc2nc2ccccc12.Cl	70%	0.05	6 mg/kg	33%
CCOC(=O)CCC(=O)N(c1ccc(Nc2c3ccccc3nc3c(C)cccc23)c(OC)c1)S(C)(=O)=O	43%	0.62	18 mg/kg	–
CCCC(=O)N(c1ccc(Nc2c3ccccc3nc3cc(NC(C)=O)ccc23)cc1)S(C)(=O)=O.Cl	98%	0.22	50 mg/kg	62%

SMILES	ILS (L1210 [1])	Rm [2]	Activity (Mus musculus)	ILS (L1210 [3])
CCCCC(=O)N(c1ccc(Nc2c3ccccc3nc3cc(NC(C)=O)ccc23)cc1)S(C)(=O)=O.Cl	89%	0.36	80 mg/kg	63%
CCCCCC(=O)N(c1ccc(Nc2c3ccccc3nc3cc(NC(C)=O)ccc23)cc1)S(C)(=O)=O.Cl	81%	0.51	42 mg/kg	43%
Br.CCCCCCC(=O)N(c1ccc(Nc2c3ccccc3nc3cc(NC(C)=O)ccc23)cc1)S(C)(=O)=O	71%	0.63	14 mg/kg	47%
Br.CCCCCCCC(=O)N(c1ccc(Nc2c3ccccc3nc3cc(NC(C)=O)ccc23)cc1)S(C)(=O)=O	83%	0.69	22 mg/kg	45%
Br.CCCCCCCCC(=O)N(c1ccc(Nc2c3ccccc3nc3cc(NC(C)=O)ccc23)cc1)S(C)(=O)=O	143%	0.72	45 mg/kg	83%
CC(C)(C)C(=O)N(c1ccc(Nc2c3ccccc3nc3ccccc23)cc1)S(C)(=O)=O.Cl	47%	0.31	250 mg/kg	–
CC(=O)N(c1ccc(Nc2c3ccccc3nc3cc(N)ccc23)cc1)S(C)(=O)=O.Cl	74%	-0.22	2 mg/kg	–
Br.CCC(=O)N(c1ccc(Nc2c3ccccc3nc3cc(N)ccc23)cc1)S(C)(=O)=O	49%	-0.04	2 mg/kg	–
CCCC(=O)N(c1ccc(Nc2c3ccccc3nc3cc(N)ccc23)cc1)S(C)(=O)=O.Cl	53%	0.13	1 mg/kg	–
CCCCC(=O)N(c1ccc(Nc2c3ccccc3nc3cc(N)ccc23)cc1)S(C)(=O)=O.Cl	61%	0.31	1 mg/kg	–
CCCCCC(=O)N(c1ccc(Nc2c3ccccc3nc3cc(N)ccc23)cc1)S(C)(=O)=O.Cl	46%	0.43	2 mg/kg	–
CCCCCCC(=O)N(c1ccc(Nc2c3ccccc3nc3cc(N)ccc23)cc1)S(C)(=O)=O.Cl	31%	0.51	2 mg/kg	–
CCCCCCCC(=O)N(c1ccc(Nc2c3ccccc3nc3cc(N)ccc23)cc1)S(C)(=O)=O.Cl	119%	0.57	2.5 mg/kg	–
CCCCCCCCC(=O)N(c1ccc(Nc2c3ccccc3nc3cc(N)ccc23)cc1)S(C)(=O)=O.Cl	64%	0.59	2.5 mg/kg	–
CCOC(=O)CCC(=O)N(c1ccc(Nc2c3ccccc3nc3c(C)cccc23)c(OC)c1)S(C)(=O)=O.CS(=O)(=O)O	40%	–	13.3 mg/kg	–
CCN(CC)/N=N/c1ccc2c(Nc3ccc(NS(C)(=O)=O)cc3)c3ccccc3nc2c1.CS(=O)(=O)O	96%	–	25 mg/kg	28%
CCCOC(=O)CCC(=O)N(c1ccc(Nc2c3ccccc3nc3c(C)cccc23)c(OC)c1)S(C)(=O)=O	–	0.75	75 mg/kg	–
CC(=O)Nc1ccc2c(Nc3ccc(NS(C)(=O)=O)cc3)c3ccccc3nc2c1	114%	-0.12	13 mg/kg	33%
CS(=O)(=O)Nc1ccc(Nc2c3ccccc3nc3cc(N)ccc23)cc1	81%	-0.17	2.5 mg/kg	–
CS(=O)(=O)Nc1ccc(Nc2c3ccccc3nc3ccccc23)cc1	107%	0	45 mg/kg	28%
